Data taken from ChEMBL document CHEMBL3792316, “2-Phenylbenzofuran derivatives as butyrylcholinesterase inhibitors: Synthesis, biological activity and molecular modeling” (Bioorg Med Chem Lett, 2016).
Active and inactive are the calls of the source. No cut-off for these calls is given here.

Tests used:
[1] = target: T1, Cholinesterase (Equus caballus, UniProt P81908); assay: Inhibition of equine BChE using S-butyrylthiocholine chloride as substrate by Ellman's method
Method in brief: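 IC50 values are the mean ± SD of three independent experiments.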

[2] = target: Cholinesterase (Equus caballus) (UniProt P81908); assay: Inhibition of equine BChE at 100 uM using S-butyrylthiocholine chloride as substrate by Ellman's method
Chain of Cholinesterase (Equus caballus) (P81908 whole entry): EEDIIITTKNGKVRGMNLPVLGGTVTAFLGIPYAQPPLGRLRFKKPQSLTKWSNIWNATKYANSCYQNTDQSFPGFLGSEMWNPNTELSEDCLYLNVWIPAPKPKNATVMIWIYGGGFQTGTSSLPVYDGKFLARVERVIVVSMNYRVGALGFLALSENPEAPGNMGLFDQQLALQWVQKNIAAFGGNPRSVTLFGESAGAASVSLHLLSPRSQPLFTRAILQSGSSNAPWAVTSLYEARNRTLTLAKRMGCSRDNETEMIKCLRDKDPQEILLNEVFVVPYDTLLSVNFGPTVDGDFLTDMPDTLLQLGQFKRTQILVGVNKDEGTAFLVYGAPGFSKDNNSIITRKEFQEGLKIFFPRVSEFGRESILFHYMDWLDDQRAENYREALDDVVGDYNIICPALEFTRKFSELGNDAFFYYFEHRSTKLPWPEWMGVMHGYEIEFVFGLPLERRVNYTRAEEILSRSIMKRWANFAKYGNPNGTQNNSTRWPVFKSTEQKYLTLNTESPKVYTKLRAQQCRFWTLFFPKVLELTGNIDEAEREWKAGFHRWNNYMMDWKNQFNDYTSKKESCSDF

[3] = Antioxidant activity assessed as ABTS free radical scavenging activity after 1 min by spectrophotometry
[4] = Antioxidant activity assessed as ABTS free radical scavenging activity at 100 uM after 1 min by spectrophotometry
[5] = target: Acetylcholinesterase (Electrophorus electricus) (UniProt O42275); assay: Inhibition of electric eel AChE at 100 uM using acetylthiocholine iodide as substrate by Ellman's method
Chain of Acetylcholinesterase (Electrophorus electricus) (O42275 24-633 limits assumed): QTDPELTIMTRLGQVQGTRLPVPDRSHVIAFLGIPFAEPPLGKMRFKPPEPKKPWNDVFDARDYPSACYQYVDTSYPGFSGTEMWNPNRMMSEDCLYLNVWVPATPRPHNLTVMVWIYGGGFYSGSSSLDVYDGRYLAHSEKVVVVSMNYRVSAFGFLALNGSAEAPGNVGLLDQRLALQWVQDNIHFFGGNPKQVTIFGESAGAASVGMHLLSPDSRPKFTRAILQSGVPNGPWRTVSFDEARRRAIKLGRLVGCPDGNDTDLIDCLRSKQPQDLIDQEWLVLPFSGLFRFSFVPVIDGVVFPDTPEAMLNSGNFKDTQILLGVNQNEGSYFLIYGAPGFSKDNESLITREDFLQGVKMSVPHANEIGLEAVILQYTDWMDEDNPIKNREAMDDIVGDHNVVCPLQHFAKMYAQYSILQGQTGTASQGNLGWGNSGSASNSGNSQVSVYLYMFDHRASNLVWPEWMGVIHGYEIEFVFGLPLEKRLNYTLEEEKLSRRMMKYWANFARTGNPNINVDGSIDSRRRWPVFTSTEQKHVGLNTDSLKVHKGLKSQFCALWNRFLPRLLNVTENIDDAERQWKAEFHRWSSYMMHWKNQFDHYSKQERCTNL

[6] = target: T1, Cholinesterase; assay: Mixed-type inhibition of equine BChE using S-butyrylthiocholine chloride as substrate assessed as enzyme-substrate complex by Lineweaver-Burk reciprocal plot method
[7] = Cytotoxicity against mouse NSC-34 cells assessed as cell viability after 48 hrs by MTS assay; type: cell-based; conditions: nsc-34, 48 h
[8] = target: T1, Cholinesterase; assay: Mixed-type inhibition of equine BChE using S-butyrylthiocholine chloride as substrate assessed as free enzyme by Lineweaver-Burk reciprocal plot method

T1 sequence (P81908 whole entry): as the sequence (P81908 whole entry) above

SMILES	IC50 [1] [µM]	inhibition [2]	IC50 ([3]; ABTS free radical) [µM]	INH [4] [%]	inhibition [5]	IC50 [3] [µM]	Ki [6] [µM]	Activity [7]	Ki [8] [µM]
COc1ccc(-c2cc3cccc(Cl)c3o2)cc1	> 100	5%							
Cc1cccc2cc(-c3ccc(O)cc3)oc12	77	58%	53.5	72					
c1ccc(-c2cc3ccccc3o2)cc1	> 100	6%			inactive				
Cc1ccc2oc(-c3ccc(O)cc3)cc2c1	> 100	19%		31	4.8%				
Brc1cccc2cc(-c3ccccc3)oc12	> 100	12%			4%				
Oc1ccc(-c2cc3ccccc3o2)cc1	> 100	inactive		24	inactive				
Oc1ccc(-c2cc3cc(Cl)ccc3o2)cc1	> 100	15%		15					
Cc1c(C)c2c(c(C)c1O)CCC(C)(C(=O)O)O2 (stereo unspecified) [TROLOX]			13						
Oc1ccc(-c2cc3cccc(Cl)c3o2)cc1	30.3	77%		62.4		67.6	87.4	Non-toxic	5
Oc1ccc(-c2cc3cccc(Br)c3o2)cc1	82.5	54%	93.6	53					
Oc1ccc(-c2cc3cc(Br)ccc3o2)cc1	> 100	16.6%		15					
COc1ccc(-c2cc3ccccc3o2)cc1	> 100	inactive			inactive				
